ChEMBL document CHEMBL3272179, “Synthetic metabolites of neurohypophyseal hormones. (Des-9-glycinamide)oxytocin and (des-9-glycinamide, des-8-leucine)oxytocin” (1976)
Active and inactive are the calls of the source. The calls are words filed in the database; no cut-off is given here. Positions of bridges follow the written chain, without caps; N, C: chain ends. Residues, ends and D or L forms follow the SMILES beside them.

How the values were obtained:
Rattus norvegicus [1] = experiment: Antidiuretic activity in inactin- and ethanol-anesthetized, hydrated Sprague-Dawley rat assessed as maximal depression of rate of urine flow; assay type: functional
Method in brief: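 Six male Sprague-Dawley rats, anesthetized with Inactin and ethanol and hydrated. Method of Jeffers et al. as modified by Sawyer. The effective response was the maximal depression of urine flow rate. Four-point design or matches against USP Posterior Pituitary Reference Standard.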

Rattus norvegicus [2] = experiment: Pressor activity in atropinized and urethane-anesthetized rat at 1 mg; assay type: functional, organism-based
Method in brief: (§1)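 Minimum of five atropinized, urethane-anesthetized male rats, following U.S. Pharmacopeia procedures. Tested for agonist and antagonist activity at single doses up to 1 mg. USP Posterior Pituitary Reference Standard used as reference.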

Gallus gallus [3] = experiment: Vasodepressor activity in conscious chicken; assay type: functional
Method in brief: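 Conscious chickens, minimum three, procedure of Coon. Tested for agonist activity at up to 1 mg analog per injection. Four-point design or matches against USP Posterior Pituitary Reference Standard.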

[4] = Oxytocic activity in uterine horns of rat […]; assay type: functional
Method in brief: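 Six isolated uterine horns from three rats in natural estrus, with estrus confirmed by vaginal smear on the assay morning. Holton method as modified by Munsick, in Mg2+-free van Dyke-Hastings bathing solution. Four-point design or matches against USP Posterior Pituitary Reference Standard.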

Gallus gallus [5] = experiment: Inhibition of oxytocin-induced vasodepressor activity in conscious chicken; assay type: functional, organism-based
Method in brief: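 Analog and oxytocin injected simultaneously into conscious chickens (minimum three), procedure of Coon. Oxytocin held at 5×10^-11 mol while analog dose was raised stepwise to 5×10^-4 mol. Read-out was inhibition of the oxytocin vasodepressor response.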

Anura = experiment: Hydroosmotic activity in toad urinary bladder assessed as water transport; assay type: functional
Method in brief: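 Water transport across toad urinary bladder measured by Bentley's method as modified by Eggena et al. At least five animals. Four-point design or matches against USP Posterior Pituitary Reference Standard.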

Rattus norvegicus [6] = experiment: Pressor activity in atropinized and urethane-anesthetized rat; assay type: functional; method in brief: as §1

| SMILES | Activity (Rattus norvegicus [1]) | Activity (Rattus norvegicus [2]) | Activity (Gallus gallus [3]) | Activity [4] | inhibition (Gallus gallus [5]) | Activity (Anura) | Activity (Rattus norvegicus [6]) |
| --- | --- | --- | --- | --- | --- | --- | --- |
| CC[C@H](C)[C@@H]1NC(=O)[C@H](Cc2ccc(O)cc2)NC(=O)[C@@H](N)CSSC[C@@H](C(=O)N2CCC[C@H]2C(=O)O)NC(=O)[C@H](CC(N)=O)NC(=O)[C@H](CCC(N)=O)NC1=O (H-CYIQNCP-OH; disulfide 1-6) | 0.06 U/mg | inactive | 0.1 U/mg | 2.7 U/mg |  |  |  |
| CC[C@H](C)[C@@H]1NC(=O)[C@H](Cc2ccc(O)cc2)NC(=O)[C@@H](N)CSSC[C@@H](C(=O)N2CCC[C@H]2C(=O)N[C@@H](CC(C)C)C(=O)O)NC(=O)[C@H](CC(N)=O)NC(=O)[C@H](CCC(N)=O)NC1=O (H-CYIQNCPL-OH; disulfide 1-6) | 0.08 U/mg | inactive |  | 2.4 U/mg | Active | 4 ×10⁻⁹ M |  |
| CC[C@H](C)[C@@H]1NC(=O)[C@H](Cc2ccc(O)cc2)NC(=O)[C@@H](N)CSSC[C@@H](C(=O)N2CCC[C@H]2C(=O)N[C@@H](CC(C)C)C(=O)NCC(N)=O)NC(=O)[C@H](CC(N)=O)NC(=O)[C@H](CCC(N)=O)NC1=O [OXYTOCIN] | 2.1 U/mg |  | 507 U/mg | 546 U/mg |  | 2.3 ×10⁻⁹ M | 3.1 U/mg |
